Experimental data gathered from unrelated publications.
Lines come from different studies, so protocols differ.
Target: Ephrin type-A receptor 4 (EPHA4, Homo sapiens, UniProt P54764)

| SMILES | observed | action | technique | tested at | measurement | value |
| --- | --- | --- | --- | --- | --- | --- |
| COc1ncccc1-c1cnn2ccc(N3CCN(C(=O)OC(C)C)CC3)nc12 | binding | – | competition with immobilised ligand | 1 µM | remaining binding | 100% |
| Cn1cc(-c2cc(F)cc(N3CCn4c(cc5c4CCCC5)C3=O)c2CO)cc(Nc2ccc(N3CCN(C4COC4)CC3)cn2)c1=O | enzyme activity | inhibitor | – | 0.1 µM | inhibition | 12% |
| O=c1[nH]c2ccccc2n1C1CCN(Cc2ccc(-c3[nH]c4cc5ncnc5cc4nc3-c3ccccc3)cc2)CC1 | cell-free assay | – | – | 0.5 µM | remaining signal | 97.1% |
| Cn1cc(-c2cccc(N3CCc4c(sc5c4CC(C)(C)C5)C3=O)c2CO)cc(Nc2ccncn2)c1=O | enzyme activity | inhibitor | – | 1 µM | inhibition | 3% |
| Cc1nn(C)cc1-c1nc2c(N3CCN(Cc4ccc(Cl)cc4)CC3)c(Cl)cnc2[nH]1 | binding | – | competition with immobilised ligand | 1 µM | remaining binding | 100% |
| COc1cc(Nc2ncc(F)c(Nc3ccc4c(n3)NC(=O)C(C)(C)O4)n2)cc(OC)c1OC | binding | – | competition with immobilised ligand | 10 µM | inhibition | 69% |
| CC(C)(C)c1cc(C=C(C#N)C#N)cc(Br)c1O | enzyme activity | inhibitor | – | 0.5 µM | remaining activity | 94.7% |
| Nc1ncc(-c2nc(N3CCOCC3)nc(N3CCOCC3)n2)c(C(F)F)n1 | cell-free assay | – | competition with immobilised ligand | 10 µM | remaining binding | 94% |
| Cn1cncc1[C@](O)(COc1ccc(C#N)cc1-c1ccc(OC(F)(F)F)cc1)c1ccc(C#N)cc1 | cell-free assay | – | competition with immobilised ligand | 1 µM | remaining binding | 100% |
